# Compound activity: PubChem, several laboratories
# In the library only some 4.1% were active in any assay of this set; here they are far more common.
# MEKK2wt PB1 HTS = raises or lowers MEK5 binding to wildtype human MEKK2 PB1 domain; Q9Y2U5; bead flow cytometry, Alexa488-MEK5 binding to MEKK2 WT; actives lie on both sides; binding response (% of control), % at 10 µM; 290,000 compounds, 1.1% hits; in the data active = binding response below about 67% or above about 130%; inconclusive = no clear call, values can overlap the other calls; inactive = in between
# MEKK3 PB1 HTS = raises or lowers MEK5 binding to the human MEKK3 PB1 domain; Q99759; bead-based flow cytometry, Alexa488-MEK5 binding to MEKK3; actives lie on both sides; 0 = blocked by unlabeled MEK5, 100 = vehicle; binding response (% of control), % at 10 µM; 290,000 compounds, 1.4% hits; AID 1529;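 active = binding response more than 3 SD above or below the average of its plate-row segment, actives on both sides; inconclusive = wells at one plate position flagged as instrument error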;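 also: Alexa488 bead fluorescence after subtracting the streptavidin-only scavenger bead signal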
# Target sequence (Q99759 whole entry, looked up, the tested form may be a part): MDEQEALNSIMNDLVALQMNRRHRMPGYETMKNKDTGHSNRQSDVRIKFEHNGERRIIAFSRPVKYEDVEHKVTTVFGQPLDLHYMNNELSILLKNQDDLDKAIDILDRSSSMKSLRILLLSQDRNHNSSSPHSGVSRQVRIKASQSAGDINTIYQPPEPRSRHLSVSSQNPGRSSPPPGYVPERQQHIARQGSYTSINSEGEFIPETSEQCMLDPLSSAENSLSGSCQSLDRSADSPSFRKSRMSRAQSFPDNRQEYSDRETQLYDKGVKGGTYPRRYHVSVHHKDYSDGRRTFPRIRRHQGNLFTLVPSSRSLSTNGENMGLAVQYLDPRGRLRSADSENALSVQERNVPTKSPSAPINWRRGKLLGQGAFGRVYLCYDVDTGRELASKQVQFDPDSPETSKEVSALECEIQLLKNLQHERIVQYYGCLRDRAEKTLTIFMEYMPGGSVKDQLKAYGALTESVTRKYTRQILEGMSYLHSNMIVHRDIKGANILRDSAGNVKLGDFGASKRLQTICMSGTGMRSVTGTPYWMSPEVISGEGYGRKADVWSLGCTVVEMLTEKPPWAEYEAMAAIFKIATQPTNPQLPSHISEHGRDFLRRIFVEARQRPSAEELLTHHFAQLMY
# DNA FID counter = fluorescent intercalator displacement, NS3 helicase counter-screen; AID 1845; 290,000 compounds, 0.17% hits; DNA fluorescent intercalator displacement, fluorescence; inhibition, % at 7.9 µM; in the data active = inhibition above about 37%;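 also: 0% = vehicle and 100% = reference compound; higher means more ethidium bromide displaced from hairpin DNA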
# NS3 helicase inh = blocks Hepatitis C virus NS3 helicase unwinding. NS3 helicase DNA unwinding, Cy5 molecular beacon fluorescence. inhibition, % at 10.9 µM. 290,000 compounds, 0.56% hits;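 active = inhibition above the mean of all tested compounds plus 3 SD, set per campaign, cut at about 35% in these data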;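 also: 0% = DMSO wells and 100% = thioflavine S control wells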
#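 Assay system – hepatitis C virus NS3 helicase domain fragment enzyme · Buffer or medium – MOPS pH 6.5, MgCl2, DTT, Tween20, BSA · Reagent – Cy5/quencher beacon DNA duplex and ATP to start · Compound – single 10.9 µM dose · Timing – 1 h at 25 °C · Technique – Cy5 beacon fluorescence read at start and 1 h · Measure – % inhibition of unwinding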
# T cruzi repl = blocks replication of Trypanosoma cruzi; T. cruzi beta-gal in NIH3T3, luminescence, 90 h; inhibition, % (concentration not given with the values); 300,000 compounds, 1.4% hits;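 active = mean inhibition across valid replicates above about 55%, limit read from the data; inconclusive = mean below that limit but half or more replicates reach it; inactive = mean below it, under half of replicates reach it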;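 also: signal also drops with host cell toxicity which is not excluded here; 0% = plate median of DMSO wells and 100% = zero luminescence signal; higher percent means less beta-gal luminescence so fewer parasites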
#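 Assay system: NIH/3T3 fibroblasts plus reporter T. cruzi. Amount: NIH/3T3 cells, 5,000 per well. Buffer or medium: DMEM, 2% fetal bovine serum. Doses: compound pinned at 50 nL/well, DMSO. Schedule: ≥90 h infection period, 3 h prior cell attachment. Signal: luminescent β-galactosidase signal after 60 min lysis. Read-out: parasite load inhibition, %.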
# MEKK2mut PB1 HTS = signal of MEK5 binding to mutant human MEKK2 PB1 domain; AID 1530; percent response, % at 10 µM; 290,000 compounds, 0.35% hits; bead flow cytometry, Alexa488-MEK5 binding to MEKK2 mutant; in the data active = percent response above about 24%, passing the limit was not always enough
# MEKK2wt confirm = raises or lowers MEK5 binding to wildtype human MEKK2, retest; bead flow cytometry, Alexa488-MEK5 binding to MEKK2 WT; actives lie on both sides; shares compounds with MEKK3 PB1 HTS; 5,900 compounds, 2.4% hits; binding response (% of control), % at 10 µM; AID 1892; in the data active = binding response below about 16% or above about 210%; inactive = in between
# MEKK2mut-MEK5 = signal of MEK5 binding to mutant human MEKK2, retest; shares compounds with MEKK3 PB1 HTS; bead flow cytometry, Alexa488-MEK5 binding to MEKK2 mutant; percent response, % at 10 µM; 5,900 compounds, 2% hits; in the data active = percent response mostly above about 71%, no sharp cut-off; inactive = mostly below about 38%;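 also: higher means compound restores mutant binding toward wildtype level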
# MEKK3-MEK5 inh = confirmation of inhibitors of MEK5 binding to human MEKK3; shares compounds with MEKK3 PB1 HTS; bead flow cytometry, Alexa488-MEK5 binding to MEKK3; hits give low values; binding response (% of control), % at 10 µM; 5,900 compounds, 1.8% hits; AID 1894;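 active = binding response below 72% of control, or above a set upper limit, though filed actives all read lower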;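 also: 100% = DMSO only wells and 0% = binding blocked by excess unlabeled MEK5; lower values mean stronger disruption of MEK5 binding to MEKK3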
# * = called active by the depositor; ? = inconclusive; · = not tested or not shown; [ ] = remark or other dose.
SMILES,MEKK2wt PB1 HTS,MEKK3 PB1 HTS,DNA FID counter,NS3 helicase inh,T cruzi repl,MEKK2mut PB1 HTS,MEKK2wt confirm,MEKK2mut-MEK5,MEKK3-MEK5 inh
CN(C)c1cccc(C(=O)OCCNC(=O)c2cccc(S(=O)(=O)N3CCOCC3)c2)c1,52,46*[inhibitor],-30,8,0,-12,104,3,102
CC1=C(C(=O)Nc2ccccc2C)C(c2ccc(C)o2)n2c(s/c(=C/c3ccccc3)c2=O)=N1 (stereo not drawn),104,102,-15,12,37,3,·,·,·
CCN1CCN(Cc2ccc(NC(=O)c3cc(NC(=O)c4cc(C)on4)cc(OC)c3)cc2C(F)(F)F)CC1,193*,113,42*,-90,43,30*,144,30,106
Cc1ccnc(OC(C(=O)O)C(OCc2ccccc2)(c2ccc(F)cc2)c2ccc(F)cc2)n1 (stereo not drawn),109,106,-26,36,3,7,·,·,·
COc1cc(C(=O)NCc2ccc(-c3nc4ccccc4s3)cc2)cc(OC)c1OC,107,136*,-8,-8,2,0,105,2,99
O=C(CSc1ccc(-c2ccccc2)nn1)N1CCN(c2ccccc2)CC1,99,99,-6,-8,-6,9,·,·,·
CS(=O)(=O)c1ccc(CNC(=O)[C@]2(C(F)(F)F)C[C@H](CCc3ccccc3)CCCO2)cc1,86,81*[inhibitor],·,·,4,-6,93,-8,95
CCc1ccc(Nc2nc3ccccc3c(=O)s2)cc1,102,99,-10,-4,-4,-1,·,·,·
COc1ccc(-c2csc(Nc3ccc(C)cn3)n2)cc1OC,142,143*,-17,-35,4,8,111,1,101
Cc1ccc(C(C)C)cc1OCCn1cncn1,104,99,-1,1,-10,8,·,·,·
O=C1CCc2cc(S(=O)(=O)Nc3ccccc3)cc3c2N1CCC3,·,·,·,·,-2,·,·,·,·
CCN(C(=O)COC(=O)c1cnc(C)cn1)C1CCCCC1,2.0*[inhibitor],1.0*[inhibitor],-8,-3,-11,-17,99,-5,99
Cc1ccc(C(=O)CSc2nsc(C)c2C#N)cc1,102,101,-5,-10,-7,1,·,·,·
O=C(NC(=S)Nc1ccc(CN2CCOCC2)cc1)c1ccco1,92,94,-2,1,-2,-17,·,·,·
O=C(O)CCc1ccc(-c2ccc(Cl)cc2)n1NC(=O)c1ccc(O)cc1,101,108,-24,9,-4,3,·,·,·
Cc1ccc(C2=NS(=O)(=O)N(C)C(C(=O)NC3CCCCC3)=C2)cc1,98,100,-19,-6,2,1,·,·,·
CCCSc1ncnc2sc(C)c(C)c12,8.0*[inhibitor],4.0*[inhibitor],0,10,-4,-46,10*[inhibitor],-37,52*
CSc1ccccc1OCc1cc(C(=O)N(C)Cc2ccncn2)no1,104,100,-23,11,3,6,·,·,·
CSCCNC(=O)Nc1c(-c2c(Cl)cccc2Cl)noc1C,86,67*[inhibitor],-5,-11,4,-26,102,4,102
O=C(NCC1CCCO1)C(=O)N/N=C/c1c(F)cccc1Cl (stereo not drawn),99,101,-7,-9,-4,0,·,·,·
CC(C)(C)S(=O)(=O)c1cnc(-c2ccccn2)nc1N,93,92,-7,-5,-16,-12,·,·,·
Cn1nnnc1SCC(=O)NC(=O)c1cccc([N+](=O)[O-])c1,87,86,1,8,-12,-4,·,·,·
